Compounds with a hit are over-represented: about 1.8% of the library has one in this group of screens.
CHRM5 agonist: human M5 muscarinic receptor agonists, primary screen, CHO-K1 cells, Fluo-8 calcium fluorescence | CHO-K1 hM5 cells; 0% DMSO wells, 100% maximal acetylcholine response | activation, % at 3 µM | 360,000 tested, 0.19% active;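 active = activation above the run's mean over test compounds plus 3 SD, cut at about 23% in these data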;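 note: signal is peak over basal fluorescence ratio across the kinetic read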
M4 PAM: human M4 muscarinic receptor positive allosteric modulators, primary screen, CHO-K1 cells, Fluo-8 calcium fluorescence. 360,000 tested, 0.4% active. activation, % at 3 µM. CHO-K1 hM4/Gqi5, ACh EC20; 0% = ACh EC20, 100% = maximal ACh. AID 624126, 2012. Muscarinic acetylcholine receptor M4 (Homo sapiens), P08173;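 active = activation above its plate's cutoff, the mean activation of sample wells plus 3 SD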
Target sequence (P08173 whole entry, looked up): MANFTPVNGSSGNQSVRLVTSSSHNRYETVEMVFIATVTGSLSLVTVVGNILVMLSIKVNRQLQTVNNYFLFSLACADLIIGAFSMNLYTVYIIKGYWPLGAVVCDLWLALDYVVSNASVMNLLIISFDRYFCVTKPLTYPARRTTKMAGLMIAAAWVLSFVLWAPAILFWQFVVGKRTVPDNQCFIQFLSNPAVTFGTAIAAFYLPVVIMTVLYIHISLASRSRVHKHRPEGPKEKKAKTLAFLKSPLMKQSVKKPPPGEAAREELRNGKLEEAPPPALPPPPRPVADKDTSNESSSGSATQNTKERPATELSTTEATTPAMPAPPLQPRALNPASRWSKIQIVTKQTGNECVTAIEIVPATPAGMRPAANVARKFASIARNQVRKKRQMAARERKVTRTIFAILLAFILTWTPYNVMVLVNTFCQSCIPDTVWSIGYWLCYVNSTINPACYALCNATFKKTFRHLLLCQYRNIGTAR
M5 antag: human M5 muscarinic receptor antagonists, primary screen, CHO cells, Fluo-8 calcium fluorescence; Muscarinic acetylcholine receptor M5 (Homo sapiens), P08912; 360,000 tested, 0.59% active; CHO-hM5 cells, ACh EC80; AID 624040, 2012; inhibition, % at 3 µM;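 active = inhibition above a per-plate cutoff, the mean of that plate's test compounds plus 3 SD, cut at about 27% in these data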;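 note: 0% = acetylcholine EC80 with DMSO and 100% = DMSO without agonist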
CHRM4 antagonist: human M4 muscarinic receptor antagonists, primary screen, CHO cells, Fluo-8 calcium fluorescence; Muscarinic acetylcholine receptor M4 (Homo sapiens), P08173; CHO-hM4 cells, ACh EC80; inhibition, % at 3 µM; 360,000 tested, 0.73% active;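 active = inhibition above its plate's cutoff, the mean inhibition of sample wells plus 3 SD, cut at about 27% in these data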;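 note: 0% = acetylcholine EC80 with DMSO and 100% = DMSO without agonist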
M5 PAM: human M5 muscarinic receptor positive allosteric modulators, primary screen, CHO-K1 cells, Fluo-8 calcium fluorescence; Muscarinic acetylcholine receptor M5 (Homo sapiens), P08912; CHO-K1 hM5, ACh EC20 PAM; 0% = ACh EC20, 100% = ACh EC100; activation, % at 3 µM; 360,000 tested, 0.3% active;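 active = activation above the run cutoff, the mean activation of all test compounds plus 3 SD, cut at about 18% in these data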
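Replicates: One well per compound, no replicates | System: Human M5 receptor in CHO-K1 cells | Benchmarks: Low control EC20 acetylcholine (0%), high control EC100 acetylcholine (100%) | Probe or stimulus: Acetylcholine, EC20 level | Times: Fluo-8 loading 80 min at 37 °C plus 30 min room temperature | Signal: Intracellular calcium via Fluo-8 fluorescence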
CHRM4 agonist: human M4 muscarinic receptor agonists, primary screen, CHO-K1 cells, Fluo-8 calcium fluorescence. AID 624127, 2012. Muscarinic acetylcholine receptor M4 (Homo sapiens), P08173. 360,000 tested, 0.14% active. CHO-K1 hM4/Gqi5; vehicle 0%, full acetylcholine response 100%. activation, % at 3 µM;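 active = activation above the run mean over all test wells plus 3 SD, cut at about 32% in these data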;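 note: peak over basal fluorescence ratio per well then scaled between controls; 0% = DMSO wells and 100% = acetylcholine at EC100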
* hit, by the source's call.

Results for O=C(COC(=O)CCC1CCCC1)Nc1ccccc1OC(F)F ?
CHRM5 agonist: -2; M4 PAM: 22*; M5 antag: 6; CHRM4 antagonist: 3; M5 PAM: 4; CHRM4 agonist: 4

How did CCOc1cc(/C=C2\CCn3c2nc2cc(Cl)ccc2c3=O)ccc1O do in these assays?
CHRM5 agonist: -2; M4 PAM: -2; M5 antag: 10; CHRM4 antagonist: 4; M5 PAM: -7; CHRM4 agonist: 1

Results for CC1CCN(C(C)C(=O)Nc2cc(S(=O)(=O)N3CCCCC3)ccc2Cl)CC1 (stereo unspecified) ?
CHRM5 agonist: 1; M4 PAM: 2; M5 antag: 12; CHRM4 antagonist: 2; M5 PAM: -2; CHRM4 agonist: -2

Results for CC1=C(C(=O)N(C(C)C)C(C)C)CC(CC(=O)NC2CC2)C(=O)N1CCCN1CCCC1=O (stereo unspecified) ?
CHRM5 agonist: 1; M4 PAM: 2; M5 antag: 0; CHRM4 antagonist: -11; M5 PAM: 7; CHRM4 agonist: 0

Results for Cc1ccc(SC(=O)c2c([N+](=O)[O-])c(C)nn2C)cc1 ?
CHRM5 agonist: -19; M4 PAM: -15; M5 antag: 17; CHRM4 antagonist: 57*; M5 PAM: -30; CHRM4 agonist: -1

How did CCc1ccc(OCC(=O)Nc2ccncc2)cc1 do in these assays?
CHRM5 agonist: 5; M4 PAM: -9; M5 antag: 14; CHRM4 antagonist: 4; M5 PAM: -16; CHRM4 agonist: 8

How did NC(=O)c1ccc(N2CCN(S(=O)(=O)c3ccccc3)CC2)c([N+](=O)[O-])c1 do in these assays?
CHRM5 agonist: 11; M4 PAM: -18; M5 antag: 29*; CHRM4 antagonist: 19; M5 PAM: -26; CHRM4 agonist: 16

How did Cc1cc(/C=C2\SC(=S)N(Cc3ccco3)C2=O)c(C)n1-c1ccccc1 do in these assays?
CHRM5 agonist: 12; M4 PAM: -1; M5 antag: 6; CHRM4 antagonist: 2; M5 PAM: 22*; CHRM4 agonist: 2

Results for CN(C)CCCNC(=O)N1c2ccccc2Sc2ccccc21 ?
CHRM5 agonist: -24; M4 PAM: -16; M5 antag: 100*; CHRM4 antagonist: 97*; M5 PAM: -34; CHRM4 agonist: 1

How did CCNc1nc(CN2CCCCC2)nc2scc(-c3ccccc3)c12 do in these assays?
CHRM5 agonist: -8; M4 PAM: -19; M5 antag: 2; CHRM4 antagonist: 27*; M5 PAM: -8; CHRM4 agonist: 3

How did CC(=O)/C=C1\SC(CC(=O)O)C(=O)N1c1ccccc1 (stereo unspecified) do in these assays?
CHRM5 agonist: -1; M4 PAM: 22*; M5 antag: -8; CHRM4 antagonist: -12; M5 PAM: 12; CHRM4 agonist: 1

Results for O=C(O)CCCn1ccc2cc(S(=O)(=O)N3CCCC3)ccc21 ?
CHRM5 agonist: -6; M4 PAM: 7; M5 antag: 11; CHRM4 antagonist: -1; M5 PAM: -4; CHRM4 agonist: 4

What do the screens show for `O=C(CCN1CCN(CCO)CC1)Nc1ccc(OCc2ccccc2)cc1`?
CHRM5 agonist: -2; M4 PAM: -1; M5 antag: 5; CHRM4 antagonist: 0; M5 PAM: -4; CHRM4 agonist: 1

Results for CCC(O)(CCN1CCCCC1)c1ccccc1 (stereo unspecified) ?
CHRM5 agonist: -10; M4 PAM: -13; M5 antag: 23; CHRM4 antagonist: 33*; M5 PAM: -23; CHRM4 agonist: 0

What do the screens show for `O=C(CSc1nc2ccccc2c(=O)[nH]1)c1ccccc1`?
CHRM5 agonist: 2; M4 PAM: 7; M5 antag: -4; CHRM4 antagonist: -8; M5 PAM: -3; CHRM4 agonist: 3

How did Cc1ccc2nc(CNC(=O)C3CCC(=O)N(Cc4ccccc4F)C3)cn2c1 (stereo unspecified) do in these assays?
CHRM5 agonist: -6; M4 PAM: 1; M5 antag: -3; CHRM4 antagonist: -4; M5 PAM: 1; CHRM4 agonist: 1

Results for CCN1/C(=C/c2sc(-c3ccccc3C)c[n+]2C)Sc2ccccc21 ?
CHRM5 agonist: -3; M4 PAM: -16; M5 antag: 37*; CHRM4 antagonist: 23; M5 PAM: -21; CHRM4 agonist: 11

Results for COc1ccccc1/C=C(\NC(=O)c1cccc(C)c1)C(=O)Nc1ccccn1 ?
CHRM5 agonist: -2; M4 PAM: 27*; M5 antag: 11; CHRM4 antagonist: 27*; M5 PAM: 13; CHRM4 agonist: 8

Results for COCCNC(=O)C1CCCN(C(=O)c2ccc3c(c2)C(C)(C)CCC3(C)C)CC1 (stereo unspecified) ?
CHRM5 agonist: 1; M4 PAM: 6; M5 antag: 6; CHRM4 antagonist: -13; M5 PAM: -1; CHRM4 agonist: 3

How did CC1CCN(C(=O)c2cc(S(=O)(=O)N3CCCCC3)c[nH]2)CC1 do in these assays?
CHRM5 agonist: 2; M4 PAM: 4; M5 antag: 0; CHRM4 antagonist: -16; M5 PAM: -5; CHRM4 agonist: 4

How did C=CC[C@@H](CC(=O)N(CCO)Cc1ccccc1)C(=O)NC[C@H](OC(=O)[C@@H](CC=C)Cc1ccc(F)cc1)c1ccccc1 do in these assays?
CHRM5 agonist: 1; M4 PAM: -10; M5 antag: 13; CHRM4 antagonist: 30*; M5 PAM: -39; CHRM4 agonist: 27

Results for C[C@H](CO)N1C[C@H](C)[C@@H](CN(C)S(=O)(=O)c2ccccc2F)Oc2ncc(C#Cc3cccnc3)cc2C1=O ?
CHRM5 agonist: 0; M4 PAM: -4; M5 antag: 2; CHRM4 antagonist: -18; M5 PAM: -2; CHRM4 agonist: 9

Results for CCOC(=O)c1ccccc1-n1c(C)cc(C2N=C(N)Nc3nc4ccccc4n32)c1C (stereo unspecified) ?
CHRM5 agonist: -7; M4 PAM: -16; M5 antag: 9; CHRM4 antagonist: 60*; M5 PAM: -22; CHRM4 agonist: 1

Results for CN(C)S(=O)(=O)c1cc(NC(=O)c2cc(=O)c3ccccc3o2)ccc1Cl ?
CHRM5 agonist: 3; M4 PAM: -3; M5 antag: 15; CHRM4 antagonist: 2; M5 PAM: -2; CHRM4 agonist: 18

How did Cc1ccc(NC(=O)c2oc3ccc(S(=O)(=O)N4CCOCC4)cc3c2C)c(C)c1 do in these assays?
CHRM5 agonist: 3; M4 PAM: 0; M5 antag: 8; CHRM4 antagonist: -9; M5 PAM: -1; CHRM4 agonist: 4

High-throughput results: PubChem BioAssay, The Scripps Research Institute Molecular Screening Center
